Results pooled from the literature.
Protocols differ between the studies behind these lines.
Target: RAC-gamma serine/threonine-protein kinase (AKT3, Homo sapiens, UniProt Q9Y243)

Cn1nc(C(=O)NCc2ccc(C(=O)O)cc2)cc1-c1ccc2[nH]ccc2c1 — remaining binding (cell-free assay; competition with immobilised ligand; 0.1 µM): 88%
Cn1c2c(c3ccc(Cl)c(Cl)c31)C(C#N)C(C)(C)NC2=O (stereo not shown) — ΔTm (thermal stability; DSF; 10 µM): -0.2 °C
CC(C)(C)c1nc(-c2cccc(NS(=O)(=O)c3c(F)cccc3F)c2F)c(-c2ccnc(N)n2)s1 — remaining activity (enzyme activity; inhibitor; radiometric; 1 µM): 80%
CCN1CCC2(CC1)NC(=O)c1c(c3ccc(Cl)c(Cl)c3n1C)C2C#N (racemic) — ΔTm (thermal stability; DSF; 10 µM): -0.2 °C
COc1cc2ncnc(Nc3ccc(Oc4ccccc4)c(C)c3C)c2cc1OC — inhibition (enzyme activity; inhibitor; 1 µM): 1%
Cc1c(NC(=O)c2cc(C(N)=O)nc3cc(F)ccc23)c(C(F)(F)F)nn1Cc1ccc(C(C)(C)C)cc1 — remaining binding (cell-free assay; competition with immobilised ligand; 1 µM): 100%
Nc1ncnc2occ(-c3ccc(NC(=O)Nc4cc(C(F)(F)F)ccc4F)cc3)c12 — remaining signal (cell-free assay; inhibitor; 20 µM): 85%
Cn1c2c(Cl)c(Cl)ccc2c2cn[nH]c(=O)c21 — ΔTm (thermal stability; DSF; 10 µM): 0.1 °C
Cc1ccc(Nc2nccc(N(C)c3ccc4c(C)n(C)nc4c3)n2)cc1S(N)(=O)=O — remaining activity (enzyme activity; inhibitor; 0.5 µM): 93.3%
CCCOc1ccc(OC)c(F)c1C(=O)c1ccc(C(=O)N[C@@H]2CNC[C@H]2NC(=O)c2ccc3[nH]ncc3c2)cc1 — remaining activity (enzyme activity; inhibitor; 50 nM): 97%
CN(c1ccnc(CNc2nc(Nc3ccc4c(c3)CC(=O)N4)ncc2C(F)(F)F)n1)S(C)(=O)=O — remaining binding (cell-free assay; competition with immobilised ligand; 1 µM): 100%
C[C@@H]1CCN(C(=O)CC#N)C[C@@H]1N(C)c1ncnc2[nH]ccc12 — remaining signal (cell-free assay; inhibitor; 0.5 µM): 85.8%
CN1CCC2(CC1)NC(=O)c1c(c3ccc(Cl)c(Cl)c3n1C)C2C#N (racemic) — ΔTm (thermal stability; DSF; 10 µM): 0 °C
Cc1ccc(NC(=O)c2ccc(CN3CCN(C)CC3)cc2)cc1Nc1nc(-c2cccnc2)cs1 — remaining signal (cell-free assay; 0.5 µM): 102%
Cn1c2c(c3ccc(Cl)c(Cl)c31)C(C#N)C1(CCN(C(=O)OC(C)(C)C)CC1)NC2=O (racemic) — ΔTm (thermal stability; DSF; 10 µM): -0.1 °C
CN(C)CC#Cc1ccc(OCCCc2sc(N3CCc4cccc(C(=O)Nc5nc6ccccc6s5)c4C3)nc2C(=O)O)c(F)c1 — remaining binding (cell-free assay; competition with immobilised ligand; 1 µM): 100%
Cc1ccc(C(=O)Nc2ccc(CN3CCN(C)CC3)c(C(F)(F)F)c2)cc1C#Cc1cnc2cccnn12 — remaining activity (enzyme activity; inhibitor; 23.5 nM): 100%
Cc1cnc(NC2CCOCC2)nc1-n1cnc(C(=O)NC(CN)c2cc(F)cc(Cl)c2)c1 (stereo not shown) — remaining activity (enzyme activity; inhibitor; radiometric; 1 µM): 78%
O=C(Nc1cnn(-c2csc(C(=O)NC3COC3)c2)c1)Nc1ccccc1Cl — remaining activity (enzyme activity; inhibitor; 5 µM): 87.3%
CNC(=O)c1cc(Oc2ccc(NC(=O)Nc3ccc(Cl)c(C(F)(F)F)c3)cc2)ccn1 — inhibition (enzyme activity; inhibitor; 0.3 µM): -4%
CNc1cccc2cc(C(=O)Nc3ccc(C(=O)O)cc3)c(=O)[nH]c12 — inhibition (enzyme activity; inhibitor; 10 µM): 5.8%
CCN(CC)CCNC(=O)c1c(C)[nH]c(/C=C2\C(=O)Nc3ccc(F)cc32)c1C — remaining signal (cell-free assay; 0.5 µM): 71.7%
Cn1nc(C(F)(F)F)cc1-c1cnc(N2CCc3cc(S(=O)(=O)Nc4c(F)cc(Cl)cc4F)cc(N4CCCC4=O)c32)nc1 — remaining binding (cell-free assay; competition with immobilised ligand; 1 µM): 84%
CC(C)(O)[C@H]1CC[C@H](Nc2ccc3ncc(-c4cccc(C(F)(F)F)c4)n3n2)CC1 — remaining activity (enzyme activity; inhibitor; 1 µM): 96.5%
COc1cc(Nc2c(C#N)cnc3cc(OCCCN4CCN(C)CC4)c(OC)cc23)c(Cl)cc1Cl — remaining signal (cell-free assay; 0.5 µM): 90.7%
CO[C@@H](C)c1c(Nc2ccc([C@H](N(C)C(=O)C3CCS(=O)(=O)CC3)C(F)(F)F)cc2)cnc2cc(Cl)nn12 — remaining binding (cell-free assay; competition with immobilised ligand; 1 µM): 100%
CC1(C)NC(=O)c2[nH]c3c(Cl)c(Cl)ccc3c2C1C#N (stereo not shown) — ΔTm (thermal stability; DSF; 10 µM): 0 °C
CS(=O)(=O)N1CCCC(NC(=O)[C@H](CCC2CCCCC2)NC(=O)c2ccc(CNC(=O)c3cnc4ccccn34)cc2)C1 (stereo partly shown) — remaining binding (cell-free assay; competition with immobilised ligand; 0.1 µM): 100%
Cn1c2c(Cl)c(Cl)ccc2c2cc(N)[nH]c(=O)c21 — ΔTm (thermal stability; DSF; 10 µM): 0.3 °C
CCCS(=O)(=O)Nc1ccc(F)c(C(=O)c2c[nH]c3ncc(-c4ccc(Cl)cc4)cc23)c1F — inhibition (enzyme activity; inhibitor; 1 µM): < 10%
O=C(N1CCS(=O)(=O)CC1)N1C[C@H](c2ccc(OC(F)(F)F)cc2)C[C@H](c2nc(C3CC3)no2)C1 — remaining binding (cell-free assay; competition with immobilised ligand; 1 µM): 100%
